In ChEMBL document CHEMBL5303300, “EUbOPEN Chemogenomics Library - Multiplex” (2023):
Where “and” joins values, the source holds several entries; their conditions need not be identical. Equal values may be shown once.

Tested on: HEK-293T
Assay: Multiplex assay against HEK293T
Type: toxicity, cell-based
Details: human, number of replicates 2
Outline: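 Four dyes were applied at seeding to live cells: Hoechst33342, BioTracker Green Microtubule Cytoskeleton Dye, MitoTracker Red and Annexin V Alexa Fluor 680. Imaging after compound addition used a CQ1 microscope at 37°C and 5% CO2. CellPathfinder machine-learning gating then sorted cells into Hoechst high-intensity objects or normal cells, normal cells into healthy, pyknosed or fragmented nuclei, and pyknosed cells into mitotic or apoptotic, with tubulin, mitochondrial-mass and membrane-permeability phenotypes given as per cents of healthy-nucleus cells.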

[1] = 12 h, 1 µM, compound concentration 1 uM
[2] = 12 h, 10 µM, compound concentration 10 uM
[3] = 24 h, 1 µM, compound concentration 1 uM
[4] = 24 h, 10 µM, compound concentration 10 uM
[5] = 48 h, 1 µM, compound concentration 1 uM
[6] = 48 h, 10 µM, compound concentration 10 uM

Structure (SMILES): Cc1cc(NC(=O)c2cccc(NC(=O)/C=C/CN(C)C)c2)ccc1Nc1nccc(-c2cccnc2)n1
- Population Apoptotic (%) [1]: 41% and 60%
- Population Fragmented Nuclei (%) [1]: 3%
- Population Healthy Nuclei (%) [1]: 87%
- Population Hoechst High Intensity Objects (%) [1]: 11% and 10%
- Population Membrane Permeable-Phenotype (%) [1]: 4% and 2%
- Population Mitochondria Different-Phenotype (%) [1]: 40% and 30%
- Population Mitotic Cells (%) [1]: 58% and 40%
- Population Normal (%) [1]: 88% and 89%
- Population Pyknosed Nuclei (%) [1]: 9%
- Population Tubulin-Different-Phenotype (%) [1]: 93% and 92%
- Total Cell Count [1]: 450 and 477
- Population Apoptotic (%) [2]: 63% and 71%
- Population Fragmented Nuclei (%) [2]: 1% and 3%
- Population Healthy Nuclei (%) [2]: 85% and 87%
- Population Hoechst High Intensity Objects (%) [2]: 8% and 11%
- Population Membrane Permeable-Phenotype (%) [2]: 2% and 1%
- Population Mitochondria Different-Phenotype (%) [2]: 35% and 50%
- Population Mitotic Cells (%) [2]: 36% and 28%
- Population Normal (%) [2]: 91% and 88%
- Population Pyknosed Nuclei (%) [2]: 12% and 9%
- Population Tubulin-Different-Phenotype (%) [2]: 95% and 97%
- Total Cell Count [2]: 393 and 436
- Population Apoptotic (%) [3]: 62% and 53%
- Population Fragmented Nuclei (%) [3]: 5%
- Population Healthy Nuclei (%) [3]: 82% and 81%
- Population Hoechst High Intensity Objects (%) [3]: 11% and 10%
- Population Membrane Permeable-Phenotype (%) [3]: 2%
- Population Mitochondria Different-Phenotype (%) [3]: 36% and 28%
- Population Mitotic Cells (%) [3]: 37% and 46%
- Population Normal (%) [3]: 88% and 89%
- Population Pyknosed Nuclei (%) [3]: 12%
- Population Tubulin-Different-Phenotype (%) [3]: 92% and 90%
- Total Cell Count [3]: 510 and 551
- Population Apoptotic (%) [4]: 76% and 74%
- Population Fragmented Nuclei (%) [4]: 2% and 5%
- Population Healthy Nuclei (%) [4]: 87% and 77%
- Population Hoechst High Intensity Objects (%) [4]: 19% and 14%
- Population Membrane Permeable-Phenotype (%) [4]: 0% and 1%
- Population Mitochondria Different-Phenotype (%) [4]: 79% and 60%
- Population Mitotic Cells (%) [4]: 23% and 25%
- Population Normal (%) [4]: 80% and 85%
- Population Pyknosed Nuclei (%) [4]: 10% and 17%
- Population Tubulin-Different-Phenotype (%) [4]: 99% and 96%
- Total Cell Count [4]: 367 and 377
- Population Apoptotic (%) [5]: 66% and 70%
- Population Fragmented Nuclei (%) [5]: 10% and 12%
- Population Healthy Nuclei (%) [5]: 77% and 76%
- Population Hoechst High Intensity Objects (%) [5]: 11% and 12%
- Population Membrane Permeable-Phenotype (%) [5]: 5% and 7%
- Population Mitochondria Different-Phenotype (%) [5]: 10% and 11%
- Population Mitotic Cells (%) [5]: 33% and 29%
- Population Normal (%) [5]: 88% and 87%
- Population Pyknosed Nuclei (%) [5]: 11%
- Population Tubulin-Different-Phenotype (%) [5]: 83% and 80%
- Total Cell Count [5]: 671 and 800
- Population Apoptotic (%) [6]: 74% and 73%
- Population Fragmented Nuclei (%) [6]: 6%
- Population Healthy Nuclei (%) [6]: 43% and 40%
- Population Hoechst High Intensity Objects (%) [6]: 27% and 19%
- Population Membrane Permeable-Phenotype (%) [6]: 12% and 9%
- Population Mitochondria Different-Phenotype (%) [6]: 61%
- Population Mitotic Cells (%) [6]: 25% and 26%
- Population Normal (%) [6]: 72% and 80%
- Population Pyknosed Nuclei (%) [6]: 50% and 52%
- Population Tubulin-Different-Phenotype (%) [6]: 74% and 70%
- Total Cell Count [6]: 368 and 375

Structure (SMILES): COc1ccc(NC(=O)c2ccc(-c3ccc(-c4noc(C)n4)cc3C)cc2)cc1OCCN(C)C.Cl
- Population Apoptotic (%) [1]: 44% and 57%
- Population Fragmented Nuclei (%) [1]: 3%
- Population Healthy Nuclei (%) [1]: 84% and 81%
- Population Hoechst High Intensity Objects (%) [1]: 6% and 8%
- Population Membrane Permeable-Phenotype (%) [1]: 3% and 4%
- Population Mitochondria Different-Phenotype (%) [1]: 26% and 29%
- Population Mitotic Cells (%) [1]: 55% and 42%
- Population Normal (%) [1]: 93% and 91%
- Population Pyknosed Nuclei (%) [1]: 11% and 15%
- Population Tubulin-Different-Phenotype (%) [1]: 80% and 75%
- Total Cell Count [1]: 604 and 505
- Population Apoptotic (%) [2]: 83% and 80%
- Population Fragmented Nuclei (%) [2]: 5% and 4%
- Population Healthy Nuclei (%) [2]: 51% and 50%
- Population Hoechst High Intensity Objects (%) [2]: 19% and 18%
- Population Membrane Permeable-Phenotype (%) [2]: 4% and 1%
- Population Mitochondria Different-Phenotype (%) [2]: 74% and 77%
- Population Mitotic Cells (%) [2]: 16% and 19%
- Population Normal (%) [2]: 80% and 81%
- Population Pyknosed Nuclei (%) [2]: 43% and 44%
- Population Tubulin-Different-Phenotype (%) [2]: 87% and 90%
- Total Cell Count [2]: 326 and 269
- Population Apoptotic (%) [3]: 55% and 64%
- Population Fragmented Nuclei (%) [3]: 5%
- Population Healthy Nuclei (%) [3]: 84% and 81%
- Population Hoechst High Intensity Objects (%) [3]: 6% and 11%
- Population Membrane Permeable-Phenotype (%) [3]: 6% and 3%
- Population Mitochondria Different-Phenotype (%) [3]: 19%
- Population Mitotic Cells (%) [3]: 44% and 35%
- Population Normal (%) [3]: 93% and 88%
- Population Pyknosed Nuclei (%) [3]: 10% and 13%
- Population Tubulin-Different-Phenotype (%) [3]: 66% and 62%
- Total Cell Count [3]: 768 and 603
- Population Apoptotic (%) [4]: 82% and 89%
- Population Fragmented Nuclei (%) [4]: 6%
- Population Healthy Nuclei (%) [4]: 32% and 33%
- Population Hoechst High Intensity Objects (%) [4]: 23% and 19%
- Population Membrane Permeable-Phenotype (%) [4]: 6% and 0%
- Population Mitochondria Different-Phenotype (%) [4]: 74% and 77%
- Population Mitotic Cells (%) [4]: 17% and 10%
- Population Normal (%) [4]: 76% and 80%
- Population Pyknosed Nuclei (%) [4]: 60%
- Population Tubulin-Different-Phenotype (%) [4]: 74% and 86%
- Total Cell Count [4]: 296 and 269
- Population Apoptotic (%) [5]: 43% and 51%
- Population Fragmented Nuclei (%) [5]: 10% and 8%
- Population Healthy Nuclei (%) [5]: 84% and 83%
- Population Hoechst High Intensity Objects (%) [5]: 9% and 10%
- Population Membrane Permeable-Phenotype (%) [5]: 5%
- Population Mitochondria Different-Phenotype (%) [5]: 3% and 6%
- Population Mitotic Cells (%) [5]: 56% and 48%
- Population Normal (%) [5]: 90% and 89%
- Population Pyknosed Nuclei (%) [5]: 4% and 8%
- Population Tubulin-Different-Phenotype (%) [5]: 40% and 41%
- Total Cell Count [5]: 1630 and 1219
- Population Apoptotic (%) [6]: 86% and 92%
- Population Fragmented Nuclei (%) [6]: 8% and 7%
- Population Healthy Nuclei (%) [6]: 24% and 19%
- Population Hoechst High Intensity Objects (%) [6]: 28% and 22%
- Population Membrane Permeable-Phenotype (%) [6]: 3% and 2%
- Population Mitochondria Different-Phenotype (%) [6]: 72% and 70%
- Population Mitotic Cells (%) [6]: 13% and 7%
- Population Normal (%) [6]: 71% and 77%
- Population Pyknosed Nuclei (%) [6]: 66% and 72%
- Population Tubulin-Different-Phenotype (%) [6]: 84% and 87%
- Total Cell Count [6]: 289 and 271

Structure (SMILES): Cc1ccc2c(c1CCC(=O)O)CC[C@@H](NS(=O)(=O)c1ccc(Cl)cc1)C2 [TERUTROBAN]
- Population Apoptotic (%) [1]: 59% and 56%
- Population Fragmented Nuclei (%) [1]: 2% and 4%
- Population Healthy Nuclei (%) [1]: 81%
- Population Hoechst High Intensity Objects (%) [1]: 7%
- Population Membrane Permeable-Phenotype (%) [1]: 3% and 2%
- Population Mitochondria Different-Phenotype (%) [1]: 20% and 14%
- Population Mitotic Cells (%) [1]: 40% and 43%
- Population Normal (%) [1]: 92%
- Population Pyknosed Nuclei (%) [1]: 15% and 14%
- Population Tubulin-Different-Phenotype (%) [1]: 47%
- Total Cell Count [1]: 534 and 671
- Population Apoptotic (%) [2]: 55% and 71%
- Population Fragmented Nuclei (%) [2]: 5% and 3%
- Population Healthy Nuclei (%) [2]: 77% and 81%
- Population Hoechst High Intensity Objects (%) [2]: 8%
- Population Membrane Permeable-Phenotype (%) [2]: 4% and 1%
- Population Mitochondria Different-Phenotype (%) [2]: 24% and 20%
- Population Mitotic Cells (%) [2]: 44% and 28%
- Population Normal (%) [2]: 91%
- Population Pyknosed Nuclei (%) [2]: 17% and 15%
- Population Tubulin-Different-Phenotype (%) [2]: 70% and 50%
- Total Cell Count [2]: 599 and 487
- Population Apoptotic (%) [3]: 65% and 40%
- Population Fragmented Nuclei (%) [3]: 7% and 6%
- Population Healthy Nuclei (%) [3]: 81% and 86%
- Population Hoechst High Intensity Objects (%) [3]: 6% and 9%
- Population Membrane Permeable-Phenotype (%) [3]: 3%
- Population Mitochondria Different-Phenotype (%) [3]: 6% and 5%
- Population Mitotic Cells (%) [3]: 35% and 59%
- Population Normal (%) [3]: 93% and 90%
- Population Pyknosed Nuclei (%) [3]: 10% and 6%
- Population Tubulin-Different-Phenotype (%) [3]: 30% and 25%
- Total Cell Count [3]: 837 and 1016
- Population Apoptotic (%) [4]: 58% and 52%
- Population Fragmented Nuclei (%) [4]: 9% and 6%
- Population Healthy Nuclei (%) [4]: 79% and 84%
- Population Hoechst High Intensity Objects (%) [4]: 8% and 9%
- Population Membrane Permeable-Phenotype (%) [4]: 2% and 3%
- Population Mitochondria Different-Phenotype (%) [4]: 9% and 7%
- Population Mitotic Cells (%) [4]: 41% and 47%
- Population Normal (%) [4]: 91% and 90%
- Population Pyknosed Nuclei (%) [4]: 11% and 9%
- Population Tubulin-Different-Phenotype (%) [4]: 44% and 35%
- Total Cell Count [4]: 911 and 714
- Population Apoptotic (%) [5]: 11%
- Population Fragmented Nuclei (%) [5]: 12% and 9%
- Population Healthy Nuclei (%) [5]: 82% and 86%
- Population Hoechst High Intensity Objects (%) [5]: 7% and 9%
- Population Membrane Permeable-Phenotype (%) [5]: 4% and 7%
- Population Mitochondria Different-Phenotype (%) [5]: 0% and 1%
- Population Mitotic Cells (%) [5]: 88%
- Population Normal (%) [5]: 92% and 90%
- Population Pyknosed Nuclei (%) [5]: 4% and 3%
- Population Tubulin-Different-Phenotype (%) [5]: 12% and 11%
- Total Cell Count [5]: 2114 and 2407
- Population Apoptotic (%) [6]: 26% and 21%
- Population Fragmented Nuclei (%) [6]: 14% and 10%
- Population Healthy Nuclei (%) [6]: 80% and 86%
- Population Hoechst High Intensity Objects (%) [6]: 9% and 8%
- Population Membrane Permeable-Phenotype (%) [6]: 6% and 5%
- Population Mitochondria Different-Phenotype (%) [6]: 1%
- Population Mitotic Cells (%) [6]: 73% and 78%
- Population Normal (%) [6]: 90% and 91%
- Population Pyknosed Nuclei (%) [6]: 5% and 3%
- Population Tubulin-Different-Phenotype (%) [6]: 20% and 15%
- Total Cell Count [6]: 1958 and 1618
